Test results: PMC8621847 (Research in Pharmaceutical Sciences, 2021)
“Also recorded” adds a separate entry of the source.

Experiments:
MCF-7 cell line = test: MTT cytotoxicity assay, MCF-7 cell line; assay type: cell-based; details: for improvement of cytotoxicity by hybridization, compared with VIIa and VIIb: MCF-7, fused pyrazole hybrids versus benzoxazinones VIIa and VIIb; for cytotoxic effect on MCF-7 cell line (in words): MTT assay
How it was run: (§1)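 Cells grown in RPMI-1640 with 10% FBS and 1% penicillin/streptomycin, seeded at 5-7 × 10^4 per well, 37 °C, 5% CO2. Test compound at final 1, 4, 6, 8, 10, 40, 60, 80 and 100 μM for 48 h. MTT (5 mg/mL in PBS) added for 3 h, formazan dissolved in DMSO, absorbance read at 570 nm. Doxorubicin (20 μM) was the positive control, untreated cells set 100% viability, and medium was the blank. Triplicate, repeated on three days.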

HUVEC cell line = test: MTT cytotoxicity assay, HUVEC normal cell line; assay type: cell-based; details: Homo sapiens, 48 h, read-out: IC50 HUVEC
How it was run: as §1

O=C(N/C(=C/c1ccc(Cl)cc1)c1nc2ccccc2c2cc(=O)[nH]n12)c1ccccc1 [IXa, (E)-N-(2-(4-chlorophenyl)-1-(2-oxo-2,3-dihydropyrazolo[1,5-c]quinazolin-5-yl)vinyl)benzamide]
improvement of cytotoxicity by hybridization, compared with VIIa and VIIb (MCF-7 cell line): 3-4 times
IC50 (HUVEC cell line): 79 ± 3.71 µM

Cc1nc2ccccc2c(=O)n1N1C(=O)/C(=C/c2ccc(Cl)cc2)N=C1c1ccccc1 [XIIIa, (Z)-3-(4-(4-chlorobenzylidene)-5-oxo-2-phenyl-4,5-dihydro-1H-imidazol-1-yl)-2-methylquinazolin-4(3H)-one]
IC50 (HUVEC cell line): 94.41 ± 0.89 µM

O=C1OC(c2ccccc2)=N/C1=C\c1ccc([N+](=O)[O-])cc1 [Vb, (Z)-4-(4-nitrobenzylidene)-2-phenyloxazol-5(4H)-one]
cytotoxic effect on MCF-7 cell line (in words) (MCF-7 cell line): no remarkable cytotoxic effect; also recorded: no inhibitory activity
IC50 (HUVEC cell line): 93.3 ± 4.11 µM

O=C1OC(c2ccccc2)=N/C1=C\c1ccc(Cl)cc1 [Va, (Z)-4-(4-chlorobenzylidene)-2-phenyloxazol-5(4H)-one]
cytotoxic effect on MCF-7 cell line (in words) (MCF-7 cell line): no remarkable cytotoxic effect; also recorded: no inhibitory activity
IC50 (HUVEC cell line): 96.4 ± 2.22 µM

COc1cccc2c1C(=O)c1c(O)c3c(c(O)c1C2=O)C[C@@](O)(C(=O)CO)C[C@@H]3O[C@H]1C[C@H](N)[C@H](O)[C@H](C)O1 [Doxorubicin, reference compound]
IC50 (HUVEC cell line): 21.17 ± 0.05 µM

O=C(N/C(=C/c1ccc(Cl)cc1)c1nc2ccccc2c(=O)o1)c1ccccc1 [VIIa, (E)-N-(2-(4-chlorophenyl)-1-(4-oxo-4H-benzo[d][1,3]oxazin-2-yl)vinyl)benzamide]
IC50 (HUVEC cell line): 72.2 ± 1.5 µM

O=C(N/C(=C/c1ccc([N+](=O)[O-])cc1)c1nc2ccccc2c2cc(=O)[nH]n12)c1ccccc1 [IXb, (E)-N-(2-(4-nitrophenyl)-1-(2-oxo-2,3-dihydropyrazolo[1,5-c]quinazolin-5-yl)vinyl) benzamide]
improvement of cytotoxicity by hybridization, compared with VIIa and VIIb (MCF-7 cell line): 3-4 times
IC50 (HUVEC cell line): 96.2 ± 4.66 µM

Cc1nc2ccccc2c(=O)n1N1C(=O)/C(=C/c2ccc([N+](=O)[O-])cc2)N=C1c1ccccc1 [XIIIb, (Z)-2-methyl-3-(4-(4-nitrobenzylidene)-5-oxo-2-phenyl-4,5-dihydro-1H-imidazol-1-yl) quinazolin-4(3H)-one]
IC50 (HUVEC cell line): 81.2 ± 6.17 µM
